Screening data as filed in PubChem BioAssay.
Cardio protect: protects H9c2 cardiomyocytes from peroxide injury; H2O2 injury protection, ATPLite, 2 h; protection from H2O2 cell death, % at 20 µM; 360,000 tested, 0.63% active;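 active = compounds giving at least 50% protection of heart cells from peroxide-induced death in the single-dose screen, raw or plate-pattern-corrected value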;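 also: 0% = DMSO wells with peroxide and 100% = DMSO wells without peroxide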
DDE Tn7 FP inh: DD(E)-Tn7 binding inhibition, primary FP screen | P02675 | FP displacement of FITC-Tn7 peptide from fibrin DD(E); 0% = median of compound wells per plate | inhibition, % at 8.3 µM | 370,000 tested, 0.13% active | AID 720508;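 active = inhibition above the mean of compounds falling within the control limits plus 3 SD of them, cut at about 14% in these data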;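 also: 0% = plate median of compound wells and 100% = 10 µM Aha-Tn7 peptide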
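Test system: human clot-derived fibrin DD(E) complex / Quantity: 2 µM final DD(E) protein / Incubation: 10 min plus 3 h, room temperature / Measured by: fluorescence polarization / Benchmarks: high control of 10 µM Aha-Tn7 peptide / Replicates: singlicate testing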
MT1-MMP act inh: blocks activation of human MT1-MMP; 360,000 tested, 0.061% active; GFP/RFP ratio change, % at 20 µM; P50281; HT1080 RFP-PRO-GFP cells, GFP/RFP ratio fluorescence, overnight; percent of plate control window, DMSO zero;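 active = GFP/RFP ratio change of at least 30% with cell ATP level not reduced by more than half and red fluorescence within 50% of control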
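Test system: HT1080 RFP-PRO-GFP cells; Benchmarks: DMSO and RFP-L50D-GFP cell wells; Timing: cells overnight before dosing, compound overnight, 37 °C, 5% CO2; Compound: one 20 µM compound dose with 1% DMSO; Read-out: GFP/RFP fluorescence ratio.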
Tn6 DDE FP: inhibitors of Tn6 peptide binding to human fibrin DD(E) | 370,000 tested, 0.21% active | inhibition, % at 8.3 µM | P02675 | Fibrin DD(E) TRITC-Tn6 fluorescence polarization displacement;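 active = inhibition above a per-campaign cutoff: mean of compounds within control limits plus 3 SD, cut at about 15% in these data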;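 also: 0% = median of all compound wells on the plate and 100% = blocking peptide control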
TAG inh: reduces triacylglycerol accumulation in H9c2 cells | inhibition, % at 12.5 µM | Nile Red lipid (TAG) fluorescence; cells loaded with 200 µM oleic acid | AID 651582 | 230,000 tested, 0.66% active;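 active = pattern-corrected inhibition of lipid staining of at least 50% with the nuclear-stain viability signal not falling by more than 50%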;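 also: 0% = DMSO wells and 100% = triacsin C control wells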
DAGLB inh: diacylglycerol lipase beta (human) inhibition; HEK293T DAGLB membrane lysate, EnzChek fluorogenic substrate; inhibition, % at 5.17 µM; 340,000 tested, 0.059% active; AID 504411; in the data active = inhibition above about 34%;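 also: 0% = enzyme with vehicle and 100% = wells lacking enzyme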
TAG conf: confirmation of triacylglycerol accumulation inhibitors. inhibition, % at 12.5 µM. shares compounds with TAG inh. AID 651629. 990 tested, 71% active. H9c2 lipid accumulation, Nile Red fluorescence; cells loaded with 200 µM oleic acid;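 active = mean inhibition across replicates of 40% or more; inactive = mean inhibition below 40%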;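 also: plate controls were DMSO only wells for no effect and Triacsin C treated wells for full effect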
An asterisk follows results filed as active; · = no result given. Compounds with a hit are over-represented: about 1.4% of the library has one in this group of screens.

SMILES	Cardio protect	DDE Tn7 FP inh	MT1-MMP act inh	Tn6 DDE FP	TAG inh	DAGLB inh	TAG conf
COc1ccc(S(=O)(=O)N2CCCc3nc(C)c(C)cc32)cc1	·	-3	·	-5	·	·	·
CN(Cc1ccccc1)C(=O)OCc1cn(Cc2ccc(Cl)cc2)nn1	·	-1	·	1	·	·	·
CC1C=CC=CCCC=CC=CC=CC=CC(OC2O[C@H](C)[C@@H](O)[C@H](N)[C@@H]2O)CC(O)C(C(=O)O)C(O)CC(=O)CC(O)C(O)CCC(O)CC(O)CC(O)CC(=O)OC(C)C(C)C1O (some centres undefined)	·	-4	·	-1	·	·	·
C(=C\c1nnc2c3ccccc3ncn12)/c1ccccc1	2	1	6	6	·	-1	·
O=C(c1ccccc1)c1ccc(Cn2cc(-c3ccccc3)nn2)cc1	-13	-6	13	6	-35	-7	·
CCc1nc2c(OCCc3cccc(OC)c3)cccn2c1N(C=O)Cc1ccc(OC)cc1	-3	8	1	5	-2	·	·
CC(C)CNS(=O)(=O)c1ccc(CCC(=O)Nc2cc(Cl)ccc2Oc2ccccc2)cc1	-14	0	-2	-4	55*	-12	36
O=C(CSc1nc(-c2ccco2)cc(C(F)(F)F)n1)Nc1ccc2c(c1)CCC2	-6	2	-8	2	52*	-5	25
COc1cc(C(CCN2CCCC(C)C2)c2c(OC)cc(OC)c3c(-c4ccccc4)cc(=O)oc23)cc(OC)c1OC (centres undefined)	-28	·	5	·	74*	-3	78*
COc1ccc(C2CCC3(CCC(=O)N3CCOC(=O)NCc3ccc(Cl)cc3)CC2)cc1 (centres undefined)	·	-6	·	1	·	·	·
C[C@H]1[C@@H](c2ccccc2)OC(O)([C@H](Cc2ccccc2)NC(=O)OC(C)(C)C)CN1C (some centres undefined)	·	-8	·	-6	·	·	·
CCOC(=O)c1[nH]c2c(c1C)C(=O)CC(c1ccco1)C2 (centres undefined)	-15	4	16	-2	38	-1	·
O=C(NCCc1c[nH]c2ccccc12)OCc1cn(Cc2ccc(F)c(F)c2)nn1	·	0	·	4	·	·	·
Cn1nc(-c2ccc(Cl)cc2)c2cc(C(=O)NC3CC3)sc21	13	2	-5	3	76*	-4	70*
Cc1[nH]c2ccccc2c1C(c1ccccn1)N1CCC(C)CC1 (centres undefined)	14	0	-2	-10	51*	2	55*
O=C(Cc1ccccc1)NC(Nc1cccc2ccccc12)C(Cl)(Cl)Cl (centres undefined)	-23	-1	5	0	58*	-8	1
CCCCCC(=O)Nc1nc(C)c(-c2csc(Nc3cc(OC)ccc3OC)n2)s1	-9	-2	-1	3	59*	-1	75*
c1ccc(-c2c[nH]c3cccc(C4CCCCC4)c23)cc1	·	-3	·	-2	·	·	·
COc1ccc(CC(N)c2csc(NC(=O)c3cccc(OC(F)(F)F)c3)n2)cc1 (centres undefined)	-27	0	-1	0	52*	·	34
CCCCC(=O)Nc1ccc(NC(=S)NC(=O)CC)cc1OC	3	-4	5	-3	·	-2	·
COc1ccc(OC)c(/C=C/C(=O)OCC(=O)c2c(N)n(C)c(=O)n(C)c2=O)c1	2	-4	-1	5	56*	-2	-8
Cc1occc1-c1nnc(SCC(=O)N2CCN(c3ncccn3)CC2)n1-c1ccccc1	·	6	·	9	·	·	·
COc1ccc(-n2c(SCC(=O)Nc3cc(C)c(NC(=O)c4ccccc4)cc3OC)nnc2-c2cccnc2)cc1	·	6	·	0	·	·	·
COc1ccccc1N1CCN(CC(=O)Nc2cc(C)nn2-c2nc(C)cc(C)n2)CC1	5	1	0	1	55*	-1	56*
Cc1ccc(-c2csc(NC(=O)CSc3nc4ccccc4c(=O)n3CCCN(C)C)n2)cc1	-6	10	-4	-5	70*	1	83*
Cc1ccc2cc3cc(C(=O)NCCCN4CCCCCC4)oc3nc2c1	2	6	7	-1	51*	3	29
